Assay [1] deals with Sodium-dependent dopamine transporter (Macaca fascicularis, UniProt Q9GJT6). The assay can be described thus: Inhibition of [3H]WIN-35428 binding to dopamine transporter using of Cynomolgus monkey caudate-putamen. Format: tissue-based. An outline of the steps: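 Caudate-putamen membranes (washed in 50 mM Tris-HCl pH 7.4, 3800g spins) incubated at 4 mg original wet tissue/mL with 0.3 nM [3H]WIN35,428 and 7–14 competitor concentrations in 50 mM Tris-HCl/100 mM NaCl pH 7.4, 2 h at 0–4 °C. Filtered on BSA-soaked GF/B filters, scintillation counting. Nonspecific binding defined with 30 μM (–)-cocaine. IC50 computed by EBDA; independent experiments in triplicate.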

The species entered for assay [2] is Macaca fascicularis. Nature of the assay: Relative affinity for dopamine and serotonin transporters.
In assay [3] the target is Sodium-dependent serotonin transporter. Nature of the assay: Inhibition of [3H]- citalopram binding to serotonin transporter of Cynomolgus monkey caudate-putamen. Format: tissue-based. An outline of the steps:
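Caudate-putamen membranes (washed in 50 mM Tris-HCl pH 7.4, 3800g spins) incubated at 4 mg original wet tissue/mL with 1 nM [3H]citalopram and 7–14 competitor concentrations in 50 mM Tris-HCl/100 mM NaCl pH 7.4, 2 h at 0–4 °C. Filtered on polyethylenimine-soaked GF/B filters, scintillation counting. Nonspecific binding defined with 1 μM fluoxetine. IC50 computed by EBDA; independent experiments in triplicate.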

Several values for one entry are separate records, joined by “and”; a condition that tells them apart may be missing. Equal entries are not always repeated.

Sequence of Sodium-dependent dopamine transporter (Q9GJT6 whole entry): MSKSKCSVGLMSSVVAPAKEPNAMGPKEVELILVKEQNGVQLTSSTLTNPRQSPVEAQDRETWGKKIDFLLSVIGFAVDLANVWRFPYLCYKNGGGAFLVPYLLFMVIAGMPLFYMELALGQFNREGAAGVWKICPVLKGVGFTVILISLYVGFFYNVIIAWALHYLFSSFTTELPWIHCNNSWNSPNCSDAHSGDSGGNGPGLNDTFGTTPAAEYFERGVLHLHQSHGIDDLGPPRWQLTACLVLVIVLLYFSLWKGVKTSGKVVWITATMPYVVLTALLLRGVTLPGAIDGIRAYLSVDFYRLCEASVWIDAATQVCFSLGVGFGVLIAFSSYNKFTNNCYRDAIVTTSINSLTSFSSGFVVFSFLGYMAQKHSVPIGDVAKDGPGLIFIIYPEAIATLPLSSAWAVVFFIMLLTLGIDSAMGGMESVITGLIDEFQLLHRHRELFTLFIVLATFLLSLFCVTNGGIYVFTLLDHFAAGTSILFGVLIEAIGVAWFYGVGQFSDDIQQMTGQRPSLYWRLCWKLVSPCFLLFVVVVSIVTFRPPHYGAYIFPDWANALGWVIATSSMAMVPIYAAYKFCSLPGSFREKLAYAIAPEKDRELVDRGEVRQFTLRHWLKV

Usually IC50 stands for the midpoint of a concentration-inhibition curve. For the compound “[N-[2-[(3'-N'-PROPYL-3''ALPHA-(BIS(4-FLUORORPHENYL)METHOXY)TROPANE-2''BETA-CARBOXYLIC ACID METHYL ESTER)(2-MERCAPTOETHYL)AMINO]ACETYL]-2-AMINOETHANETHIOLATO]RHENIUM(V) OXIDE (DIASTEREOMERIC MIX) [listing 1 of 2 here]”, the IC50 in assay [1] was 482 nM and 616 nM and 343 nM. As for “[N-[2-[(3'-N'-PROPYL-3''ALPHA-(BIS(4-FLUORORPHENYL)METHOXY)TROPANE-2''BETA-CARBOXYLIC ACID METHYL ESTER)(2-MERCAPTOETHYL)AMINO]ACETYL]-2-AMINOETHANETHIOLATO]RHENIUM(V) OXIDE (DIASTEREOMERIC MIX) [listing 2 of 2 here]”, the Ratio in assay [2] was 90. `COC(=O)[C@@H]1C2CCC(C[C@@H]1OC(c1ccc(F)cc1)c1ccc(F)cc1)N2Cc1ccccc1` (stereo not given in full): the IC50 in assay [3] was determined as 4970 nM. On to `COC(=O)C1C(c2ccc(F)cc2)CC2CCC1N2CCCCCc1ccccc1` (stereo not given), for which the IC50 in assay [3] came to 49.9 nM; in assay [1], 3.4 nM. The Ratio in assay [2] stood at 15.

As for `COC(=O)[C@@H]1C2CCC(C[C@@H]1OC(c1ccc(F)cc1)c1ccc(F)cc1)N2CCCCCc1ccccc1` (stereo not given in full), the half-maximal inhibitory concentration (IC50) in assay [3] is 550 nM. The Ratio in assay [2] amounted to 6. With `COC(=O)C1C(c2ccc(F)cc2)CC2CCC1N2Cc1ccccc1` (stereo not given), the IC50 worked out at 1070 nM in assay [3] and 58.9 nM in assay [1]. Further, the Ratio in assay [2] worked out at 18. The compound `COC(=O)[C@@H]1C2CCC(C[C@@H]1OC(c1ccc(F)cc1)c1ccc(F)cc1)N2CCCc1ccccc1` (stereo not given in full) had an IC50 in assay [3] of 19.7 nM.

For `COC(=O)C1C(c2ccc(F)cc2)CC2CCC1N2CCCc1ccccc1` (stereo not given), the figures for the IC50 in assay [3] and in assay [1] were 133 nM and 1.4 nM, respectively. Also, the Ratio in assay [2] is 95.

Values taken from ChEMBL document CHEMBL1130345, “A technetium-99m SPECT imaging agent which targets the dopamine transporter in primate brain” (J Med Chem, 1997).
